PvdQ inh = P. aeruginosa PvdQ acylase inhibition | 340,000 compounds, 0.063% hits | inhibition, % at 10 µM | purified PvdQ acylase, fluorescence plate reader; in the data active = inhibition above about 30%, passing the limit was not always enough;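 also: 0% = vehicle neutral wells and 100% = reference inhibitor wells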
CHOP inhibitor = blocks CHOP induction under ER stress; CHO-K1 CHOP-promoter luciferase, tunicamycin-induced, 15-18 h; 220,000 compounds, 3.8% hits; inhibition, % at 10 µM;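 active = compounds that reduced the stress-induced luciferase reporter signal by more than about 70% of percent inhibition, limit read from the data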;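 also: 0% = tunicamycin plus vehicle and 100% = wells without tunicamycin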
XBP1 UPR activ = activators of adaptive arm of unfolded protein response (XBP1) | 330,000 compounds, 0.33% hits | activation, % at 20 µM | CHO-XBP1 luciferase reporter, IRE1-XBP1 UPR activation, luminescence; percent of tunicamycin response, DMSO as zero;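 active = versus positive control, 20 µM dose yields 30% or more activation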;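 also: 100% = tunicamycin at 10 µg/mL and 0% = DMSO only wells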
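Material: CHO-XBP1 cells stably carrying IRE1-XBP1-driven luciferase reporter / Amount: 1000 cells per well / Compound: 20 µM, 1% DMSO / Times: 6 h treatment, 37 °C / Detection: luciferase luminescence / Measure: % activation of reporter signal versus tunicamycin and DMSO controls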
UPR CHOP act = activators of apoptotic arm of unfolded protein response (CHOP) | CHO-CHOP luciferase reporter, UPR activation, luminescence; percent of tunicamycin response over DMSO baseline | activation, % at 10 µM | 330,000 compounds, 0.34% hits | AID 449763;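 active = at 10 µM dose, activation of 40% or more, normalized to positive control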;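 also: 100% = tunicamycin at 10 µg/mL and 0% = DMSO alone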
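Assay system: CHO cells with stable CHOP pathway luciferase reporter; Buffer or medium: F12 plus 10% serum; Times: 16-18 h cell attachment, then 6 h compound exposure, 37 °C; Signal: luciferase luminescence; Read-out basis: percent activation relative to tunicamycin control; Control set: tunicamycin high control, DMSO low control.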
* marks the source's active call; other numbers are inactive results. The entries come from a sample that favours hits as a whole.

How did CC(=O)Nc1ccc(S(=O)(=O)N(C)CC(=O)OCC(=O)c2cc(C)n(-c3ccc4c(c3)OCO4)c2C)cc1 do in these assays?
PvdQ inh: -10; CHOP inhibitor: -3; XBP1 UPR activ: 1; UPR CHOP act: 0

Results for Cc1cc(C(=O)COc2cccnc2[N+](=O)[O-])c(C)n1-c1ccccc1 ?
PvdQ inh: -8; CHOP inhibitor: 75*; XBP1 UPR activ: -5; UPR CHOP act: -10

How did CC(C)(C)NC(=O)NC(=O)COC(=O)C1=COCCO1 do in these assays?
PvdQ inh: 2; CHOP inhibitor: 81*; XBP1 UPR activ: 0; UPR CHOP act: 0

Results for Cc1cc(N/N=C\c2ccccc2)nc(-c2ccccc2O)n1 ?
PvdQ inh: 20; CHOP inhibitor: 58; XBP1 UPR activ: 0; UPR CHOP act: 3

Results for Cc1ccc(CNC(=O)c2ccc3nc4[nH]c5ccccc5c4nc3c2)cc1 ?
CHOP inhibitor: 94*

What do the screens show for `CC(C)Oc1ccc(C(=O)Nc2ccc(N3CCCCC3)cc2)cc1`?
PvdQ inh: 11; CHOP inhibitor: 71*; XBP1 UPR activ: -2; UPR CHOP act: 5

What do the screens show for `S=c1[nH]nc(-c2cccs2)n1/N=C/c1cn(-c2ccccc2)nc1-c1cccs1`?
CHOP inhibitor: 79*; XBP1 UPR activ: 6; UPR CHOP act: 10

How did C=CCNC(=S)N/N=C/c1ccc(OCc2ccccc2Cl)cc1 do in these assays?
PvdQ inh: -12; CHOP inhibitor: 92*; XBP1 UPR activ: -4; UPR CHOP act: 0

How did CCOC(=O)N1CCC(Nc2c(OCC)c(=O)c2=O)CC1 do in these assays?
PvdQ inh: -1; CHOP inhibitor: 4; XBP1 UPR activ: -3; UPR CHOP act: 1

How did CN(CC(=O)Nc1ccccc1Br)C(=O)CN1CCN(Cc2ccc(Cl)cc2)CC1 do in these assays?
PvdQ inh: -17; XBP1 UPR activ: -4; UPR CHOP act: -1

Results for COc1ccccc1NC(=O)COn1nnc2ccc(S(=O)(=O)N3CCOCC3)cc21 ?
PvdQ inh: -17; CHOP inhibitor: -1; XBP1 UPR activ: -2; UPR CHOP act: 1

What do the screens show for `Cc1noc(C)c1C(=O)N(CC(=O)Nc1ccc(Cl)c(C(F)(F)F)c1)Cc1ccco1`?
PvdQ inh: -8; XBP1 UPR activ: -3; UPR CHOP act: 0

Results for O=C(Nc1ccc(F)c(Cl)c1)Nc1ccc(Cl)cn1 ?
PvdQ inh: -7; CHOP inhibitor: 81*; XBP1 UPR activ: 0; UPR CHOP act: 1

How did O=C(CN(Cc1ccccc1)S(=O)(=O)c1ccccc1)N/N=C/c1ccc([N+](=O)[O-])cc1 do in these assays?
PvdQ inh: -5; CHOP inhibitor: 96*; XBP1 UPR activ: -3; UPR CHOP act: -1

Results for O=S(=O)(NC1CCCC1)c1ccc(S(=O)(=O)N2CCc3ccccc32)cc1 ?
PvdQ inh: -4; CHOP inhibitor: 86*; XBP1 UPR activ: -4; UPR CHOP act: 3

What do the screens show for `Cc1cc(NC(=O)c2cc(-c3ccccc3)on2)n(-c2ccccc2)n1`?
PvdQ inh: 2; CHOP inhibitor: 76*; XBP1 UPR activ: 0; UPR CHOP act: -1

How did CCc1ccc(-c2nc(CSCC(=O)N3CCN(c4ccccn4)CC3)c(C)o2)cc1 do in these assays?
PvdQ inh: -8; CHOP inhibitor: 86*; XBP1 UPR activ: 3; UPR CHOP act: -2

What do the screens show for `CC(=O)Nc1sc2c(c1C#N)CCN(Cc1ccccc1)C2`?
PvdQ inh: -13; XBP1 UPR activ: 5; UPR CHOP act: -2

How did CC(C)CC(=O)O/N=C1\C(=O)N(Cc2ccc(Cl)cc2)c2ccc([N+](=O)[O-])cc21 do in these assays?
CHOP inhibitor: 90*; XBP1 UPR activ: 1; UPR CHOP act: 1

Results for COc1ccc(CCn2c(O)c(C=Nc3cccc(F)c3)c(=O)[nH]c2=O)cc1OC ?
CHOP inhibitor: 80*; XBP1 UPR activ: 0; UPR CHOP act: -1

Results for Cc1ccc(C)c(N=Cc2cc3c(cc2[N+](=O)[O-])OCO3)c1 ?
PvdQ inh: -10; CHOP inhibitor: 81*; XBP1 UPR activ: 4; UPR CHOP act: 3

What do the screens show for `CC(C)c1ccc(NS(=O)(=O)c2ccc(-n3cccn3)cc2)cc1`?
PvdQ inh: -7; XBP1 UPR activ: 0; UPR CHOP act: 1

Results for Cc1ccc(NC(=O)C(=O)NN=C2CCCC2)cc1C ?
PvdQ inh: -17; CHOP inhibitor: 25; XBP1 UPR activ: -2; UPR CHOP act: 3

What do the screens show for `COc1ccc(CCNc2oc(COc3ccccc3)nc2C#N)cc1`?
PvdQ inh: -15; CHOP inhibitor: 35; XBP1 UPR activ: 0; UPR CHOP act: -1

How did N#CC(c1cccc(Cl)c1)c1ccc2c(C(F)(F)F)cc(C(F)(F)F)nc2n1 (stereo not given) do in these assays?
PvdQ inh: -2; CHOP inhibitor: 102*; XBP1 UPR activ: 2; UPR CHOP act: 18

Screens as filed in PubChem BioAssay.
